Measured values as given in ChEMBL document CHEMBL1129365, “Rational design of novel immunosuppressive drugs: analogues of azathioprine lacking the 6-mercaptopurine substituent retain or have enhanced immunosuppressive effects” (1996).
pEC50: −log10 of the molar value.

Columns and labels:
Type in all cases: functional
[1] = Inhibition of lymphocyte proliferation in vitro by 25 uM.; details: Homo sapiens
[2] = Effective dose against inhibitory potency in Human mixed lymphocyte reaction; details: read-out: ED50 (the source's name)
Procedure, shortened: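 Human MLR: responder lymphocytes and mitomycin-C-treated stimulator lymphocytes, isolated on Ficoll-Metrizoate (10^5 each), cultured in triplicate in RPMI 1640 with 2 mM glutamine, 10 mM HEPES and 20% (final) pooled human AB serum plus drug. Incubation 5 days at 37 °C under 5% CO2/95% air. [3H]thymidine incorporation read; ED50 taken from a graph of ≥4 points, each the mean of 3–10 experiments.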

[3] = Percent inhibition against incorporation of [3H]thymidine in Human mixed lymphocyte reaction at a concentration of 10 uM.
[4] = Percent inhibition against incorporation of [3H]-thymidine in Human mixed lymphocyte reaction at a concentration of 25 uM
[5] = Inhibition of human mixed leukocyte proliferation in vitro; Not determined.; details: read-out: ED50 (the source's name)
[6] = Percent inhibition against incorporation of [3H]thymidine in Human mixed lymphocyte reaction at a concentration of 50 uM.

Row | SMILES | inhibition at 25 µM [1] [%] | inhibition at 25 µM [4] [%] | other results
1 | Cn1cnc([N+](=O)[O-])c1Sc1ccccc1N | 21 |  | 
2 | CCn1c(C)nc([N+](=O)[O-])c1Sc1nccn1C | 100 |  | pEC50 [2]: 5.54; inhibition at 10 µM [3]: 98%
3 | Cn1cnc([N+](=O)[O-])c1Sc1ccccn1 |  | 76 | 
4 | Cn1cnc([N+](=O)[O-])c1Sc1[nH]cnc2nc(O)nc1-2 |  | 50 | pEC50 [5]: 4.62
5 | Cn1cnc([N+](=O)[O-])c1SC1=NCCS1 | 100 |  | 
6 | Cn1cnc([N+](=O)[O-])c1Sc1nc2cc([N+](=O)[O-])ccc2[nH]1 | 2 |  | 
7 | Cn1cnc([N+](=O)[O-])c1Sc1ccccc1C(=O)O |  | 34 | 
8 | Cn1cnc([N+](=O)[O-])c1Sc1nc2cc(Cl)c(F)cc2[nH]1 |  |  | inhibition at 50 µM [6]: 59%
9 | COc1cc2nc(Sc3c([N+](=O)[O-])ncn3C)[nH]c2cc1OC | 94 |  | 
10 | Cc1cc(C)cc(Sc2c([N+](=O)[O-])ncn2C)c1 |  | 47 | 
11 | Cn1cnc([N+](=O)[O-])c1Sc1nc[nH]n1 | 58 |  | pEC50 [2]: 4.85
12 | Cn1cnc([N+](=O)[O-])c1Sc1nc2ccccc2s1 |  | 27 | 
13 | Cn1cnc([N+](=O)[O-])c1Sc1nccc(O)n1 | 29 |  | 
14 | Cn1cnc([N+](=O)[O-])c1Sc1ncc[nH]1 | 100 |  | pEC50 [2]: 5.55; inhibition at 10 µM [3]: 89%
15 | CCOC(=O)CSc1c([N+](=O)[O-])ncn1C |  | 65 | 
16 | Cc1cc(C)nc(Sc2c([N+](=O)[O-])ncn2C)n1 | 47 |  | 
17 | Cn1ccnc1Sc1c([N+](=O)[O-])ncn1C | 100 |  | pEC50 [2]: 5.50; inhibition at 10 µM [3]: 82%
18 | Cn1cnc([N+](=O)[O-])c1Sc1nc2ccccc2o1 |  | 87 | 
19 | CCn1c(C)nc([N+](=O)[O-])c1Sc1nncn1C | 100 |  | pEC50 [2]: 5.60; inhibition at 10 µM [3]: 98%
20 | Cc1ccc2[nH]c(Sc3c([N+](=O)[O-])ncn3C)nc2c1 | 86 |  | 
21 | Cn1cnc([N+](=O)[O-])c1Sc1ncccn1 | 47 |  | 
22 | COc1ccc(OC)c2[nH]c(Sc3c([N+](=O)[O-])ncn3C)nc12 | 41 |  | 
23 | Cn1cnnc1Sc1c([N+](=O)[O-])ncn1C | 100 |  | pEC50 [2]: 5.57; inhibition at 10 µM [3]: 98%
24 | Cn1cnc([N+](=O)[O-])c1Sc1nc2ccccc2[nH]1 | 90 |  | 
25 | Cn1cnc([N+](=O)[O-])c1Sc1ncnc2[nH]cnc12 [AZATHIOPRINE] |  | 79 | pEC50 [2]: 5.10
